Test results reported in PubChem BioAssay.
A number with no mark means an inactive call. Inconclusive results are not listed. Calls of active or inactive are those of the source.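 The calls were made as follows, unless noted: active = viability increase at or above a cutoff of the median across tested compounds plus 3 SD (cut at about 8.5% in these data, passing the limit was not always enough); inconclusive = some gains above the cutoff, reason not given; inactive = the rest.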

How the values were obtained:
[1] = OD615 S. cerevisiae growth inhibition, permissive medium, pilot counter-assay, permissive growth control for S. cerevisiae lifespan shortening project (AID 705;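 active = growth inhibition above 25% in both replicates, a cutoff set 3 SD above the mean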); conditions: OD615, 24 h, at 10 µM, active compounds read high
In short: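 System: S. cerevisiae with engineered DeaD lifespan system. Medium: SC raffinose/galactose permissive medium. Doses: single compound dose of 10 µM, 0.25% DMSO final. Schedule: 24 h exposure, 30 °C. Measured by: OD615 turbidity read. Read-out: growth inhibition.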

[2] = Restrictive medium S. cerevisiae growth inhibition, OD615, pilot screen of yeast lifespan reduction project, restrictive growth control (AID 706;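 active = growth inhibition above a set limit, 3 SD over mean compound inhibition, in both replicates, cut at about 43% in these data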;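 also: modified DeaD lifespan yeast strain shifted to restrictive glucose medium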); conditions: OD615, 48 h, at 10 µM, active compounds read high
In short: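 Assay system – genetically modified Saccharomyces cerevisiae, DeaD replicative lifespan assay strain · Medium – CSMM-D glucose medium · Doses – 10 µM compound, 0.25% DMSO · Times – 4 h pre-incubation, 48 h exposure at 30 °C · Signal – optical density at 615 nm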

[3] = viability gain of MRP-1-high H69AR cells under doxorubicin, pilot screen, MRP-1 activator project, CellTiter-Glo, duplicate (AID 807); conditions: H69AR viability with doxorubicin, CellTiter-Glo luminescence; at 10 µM; active compounds read high;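 also: compound pretreatment 18-22 h then 72 h combined with doxorubicin; 0% = doxorubicin alone and 100% = vehicle without doxorubicin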
[4] = growth suppression of beta-catenin knockout HCT116, pilot screen, human colon tumor cells (AID 823;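 active = cell viability at or below a set limit in both duplicate runs, the limit being the all-compound median minus 4 SD, cut at about 23% in these data, passing the limit was not always enough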;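 also: 0% = wells killed by 20 µM Hyamine and 100% = untreated DMSO cell wells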); conditions: CellTiter-Glo, 60 h, at 10 µM, active compounds read low
[5] = inhibitors of the yeast RAM network, pilot screen, dse1pr::URA3 reporter, 5-FOA selection (AID 869;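 active = inhibition over a set limit, the all-compound mean plus 3 SD, in both replicate runs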;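 also: 0% = DMSO wells with no growth and 100% = 10 µM 1-NA-PP1 with full growth; RAM network block rescues cells from 5-FOA so hits raise OD615 growth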); conditions: S. cerevisiae dse1pr::URA3 5-FOA growth, OD615, 2 d; at 10 µM; active compounds read high; strain carries analog-sensitive mutant Cbk1 kinase
[6] = RAM signaling pathway blockade in yeast – S. cerevisiae, Pdr1DBD-CYC8 efflux-inhibited sensitized strain, primary screen (AID 1298;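 active = RAM network inhibition above 8.4% in each of two replicates, 3 SD over the compound average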;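 also: 0% = DMSO untreated cells without growth and 100% = 10 µM 1-NA-PP1 full growth; higher means more yeast growth rescued from 5-FOA killing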); conditions: S. cerevisiae cbk1-as DSE1-URA3 strain, 5-FOA growth OD615, 2 d; at 50 µM; active compounds read high

| Compound | growth inhibition [1] | growth inhibition [2] | viability increase [3] [%] | viability [4] | inhibition [5] [%] | RAM network inhibition [6] [%] |
| --- | --- | --- | --- | --- | --- | --- |
| CCOC(=O)N1CCN(C(=O)CCc2nc3sc4c(c3c(=O)[nH]2)CCCC4)CC1 | -13.4% | 2.66% | -2.68 | 104% | 2.59 | 3.99 |
| O=C(Nc1ccc2c(c1)OCCO2)c1ccc(NC(=O)C2CCCO2)cc1 (stereo not given) | -10.9% | -3.79% | -0.87 | 72.7% | 2.04 | 3.27 |
| O=C1CC(c2ccccc2)n2nc(N3C(=O)CCC3=O)nc2N1 (stereo not given) | -8.97% | 1.75% | -0.15 | 97.9% | 1.32 | 3.53 |
| CC(=O)c1ccc(NC(=O)CSc2nnc(NC(=O)CN3CCOCC3)s2)cc1 | 8.22% | 7.59% | -1.64 | 102% | 2.19 | 0.62 |
| CCC(=O)N1CCc2cc(Br)cc(S(=O)(=O)CCC(=O)NCc3ccco3)c21 | -26.8% | 0.16% | -4.1 | 94.9% | 2.91 | 4.36 |
| O=C(CNC(=O)Cn1ccc2ccccc2c1=O)NCCCN1CCCCCC1 | -7.25% | -1.09% | -2.48 | 91.2% | -0.25 | 4.42 |
| CCN(CC)S(=O)(=O)c1ccc(NC(=O)Cn2c(=O)oc3ccccc32)cc1 | -12.3% | -11.6% | -3.33 | 96.7% | 2.38 | 5.71 |
| c1coc(CNc2nc3sc4c(c3c3ncnn23)CCCC4)c1 | -19.5% | 0.565% | -2.99 | 99.4% | 2.65 | 3.48 |
| CCCCCn1c(=O)[nH]c2cc(C(=O)NCc3ccc4c(c3)OCO4)ccc2c1=O | -12.1% | -10.7% | -6.7 | 71.2% | 3.82 | 5.87 |
| CN(C)/C=C1/Sc2ccccc2C1=O | -13.4% | 10% | -3.51 | 103% | 1.11 | -0.73 |
| CCCSc1nc(N)c2c3c(sc2n1)CN(C)CC3 | -25% | -3.27% | -2.7 | 80.9% | 1.02 | 6.8 |
| CCCn1c(CNC(=O)Cc2ccccc2)nc2ccccc21 | 4.79% | 4.86% | -0.37 | 106% | 2.26 | 2.59 |
| CC1CCN(C(=O)CSc2nc(N)c3c4c(sc3n2)CN(C)CC4)CC1 | -10.2% | 12.6% | -3.86 | 102% | 0.905 | 2.24 |
| C=CCn1c(=O)[nH]c2cc(C(=O)N3CCN(c4cccc(Cl)c4)CC3)ccc2c1=O | -16.5% | -12.3% | -6.95 | 79.3% | 3.33 | 3.07 |
| Cc1nc(-n2nnc3ccccc32)c2c3c(sc2n1)CCCC3 | -14.5% | 0.92% | -2.54 | 82% | 1.11 | 3.02 |
| Cc1cc(C)nc(/N=c2/ssnc2Cl)c1 | 100% (active) | 89.9% (active) | -7.78 | 30.8% | 1.81 | -2.52 |
| O=C(NCc1ccc2c(c1)OCO2)C1CCN(c2ccc(S(=O)(=O)N3CCCC3)cc2)CC1 | -20.2% | -1.93% | -6.29 | 65.5% | 3.25 | 4.72 |
| COc1ccc(NC(=O)C(c2ccc(OC)cc2)N(C)C(=O)c2cnccn2)cc1 (stereo not given) | 9.44% | 2.07% | -2.29 | 101% | 2.52 | 1.4 |
| COc1ccc2c(c1)-c1nc(NC(=O)c3cccs3)sc1CC2 | -13.6% | -12.2% | -1.82 | 33.6% | 3.16 | 1.99 |
| Cc1nc2c3c4c(sc3n3c(SCC(=O)NCc5ccco5)nnc3n2n1)COC(C)(C)C4 | -15.2% | 3.31% | -6.89 | 88.7% | 1.85 | 5.05 |

| Compound | growth inhibition [1] | growth inhibition [2] | viability increase [3] [%] | viability [4] | inhibition [5] [%] | RAM network inhibition [6] [%] |
| --- | --- | --- | --- | --- | --- | --- |
| Cc1ccc(Cn2c(Sc3nccc(C)n3)nc3c2c(=O)[nH]c(=O)n3C)cc1 | -22.6% | 2.41% | -2.6 | 83.5% | 2.89 | 3.29 |
| CC1(C)OC(=O)C(=C2CCCN2)C(=O)O1 | 0.65% | -5.36% | -1.34 | 105% | 0.815 | 6.12 |
| CC1CCC(NC(=O)Cn2c(=O)[nH]c3ccsc3c2=O)CC1 (stereo not given) | -13.7% | -3.85% | 1.29 | 99.5% | 2.09 | 4.16 |
| Clc1nc2sccn2c1/C=N/n1cnc2ccccc21 | 19.9% | 33.8% | -6.14 | 94.7% | 0.675 | 2.34 |
| COc1cc(C2=Nc3c(c(C)nn3-c3ccccc3)P(=O)(N3CCOCC3)O2)cc(OC)c1OC (stereo not given) | 12.4% | 0.78% | -2.26 | 92% | 0.485 | 2.86 |
| O=C(NCc1ccc(N2CCCC2=O)cc1)c1cn(CCc2ccccc2)nn1 | -5.88% | -13.3% | 1.6 | 95.1% | 1.7 | 7.58 |
| CC(C)c1ccc(-c2nc(N3CCCC3)nc3n[nH]c(N)c23)cc1 | -26.6% | 10.3% | -5.36 | 69.8% | 3.83 | 10.8 |
| Cc1ccc(S(=O)(=O)N2CCC(C(=O)N[C@@H](C)C(=O)NCC3CCCO3)CC2)cc1 (stereo not given in full) | -19.6% | -9.68% | -2.65 | 97% | 2.1 | -0.73 |
| COc1ccccc1C(=O)Nc1nnn(C)n1 | -26.5% | 6.7% | -0.45 | 108% | 0.84 | 6.87 |
| CCOC(=O)CNC(=O)c1cn(CC)c(=O)c2cc(OC)c(OC)cc12 | -14.4% | -5.67% | -2.48 | 103% | 2.65 | 2.7 |
| Cc1ccc(N=C2SCCCN2C(=O)c2ccco2)cc1Cl | -10.1% | 4.65% | -5.58 | 87.6% | 0.575 | 0.78 |
| CCCCCn1c(=O)[nH]c2cc(C(=O)NCCCN(CC)CC)ccc2c1=O | -20.8% | -0.04% | -4.48 | 47.3% | 1.65 | 3.74 |
| Cc1ccc(S(=O)(=O)c2nc(-c3cccs3)oc2SCC(N)=O)cc1 | -8.57% | 10.4% | -2.87 | 106% | -0.475 | 3.22 |
| CCOC(=O)N1CCC(NC(=O)C(Cc2ccccc2)NC(=O)C2CCCCC2)CC1 (stereo not given) | -1.7% | 3.73% | -2.92 | 100% | 0.04 | 6.59 |
| Cc1c(C(=O)N(C)Cc2ccccc2)oc2ccc(S(=O)(=O)N3CCCC3)cc12 | -18.8% | -11.4% | -5.85 | 54.3% | 0.18 | 4.09 |
| O=C(CCS(=O)(=O)c1ccccc1)Nc1nc2c(s1)COc1ccccc1-2 | -11.8% | -10.9% | -8.46 | 5.88% (active) | 1.32 | 3.55 |
| Cc1ccc(-c2nc(=S)c3c(n2Cc2ccco2)CC(C)(C)OC3)cc1 | -13.2% | 2.99% | -2.16 | 69.2% | -0.945 | 3.44 |
| COc1ccc2c(c1)SC1=NCCS(=O)(=O)N12 | -7.75% | -10.4% | -2.86 | 105% | 0.315 | 4.32 |
| c1ccc(Nc2nc(N3CCCCC3)nc(N3CCNCC3)n2)cc1 | -9.86% | -6.95% | -8.19 | 3.71% (active) | 0.98 | 3.63 |
| COC(=O)CCC(=O)Oc1ccc(OC(=O)CCC(=O)OC)cc1 | 7.12% | 2.51% | -4.94 | 72.9% | 1.48 | 0.94 |
